Source: PubChem (several laboratories)
The list is not random: actives were taken first. Their share in the collection is about 4.3%.
m5-HT2A agonist = mouse Htr2a agonists via beta-arrestin recruitment, primary screen, cell-based, luminescence | 360,000 tested, 0.66% active | 5-hydroxytryptamine receptor 2A (Mus musculus), P35363 | activation, % at 7.6 µM | CHO-K1 mHTR2A beta-arrestin complementation; percent of 30 µM serotonin response;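 active means activation above a run cutoff, the mean activation of all tested compounds plus 3 SD, cut at about 14% in these data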;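 further: 0% = plate median of compound wells and 100% = 30 µM serotonin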
TAAR1 antagonist = human TAAR1 antagonists, primary screen, Fluo-8 calcium fluorescence, CHO RD-HGA16 cells. AID 624466, 2012. antagonist. inhibition, % at 3 µM. 360,000 tested, 1.5% active;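 active means inhibition above a per-plate cutoff, the mean inhibition of test compounds on that plate plus 3 SD, cut at about 49% in these data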;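 further: 0% = DMSO plus EC80 beta-PEA response and 100% = DMSO alone without agonist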
Target sequence (Q96RJ0 whole entry, looked up): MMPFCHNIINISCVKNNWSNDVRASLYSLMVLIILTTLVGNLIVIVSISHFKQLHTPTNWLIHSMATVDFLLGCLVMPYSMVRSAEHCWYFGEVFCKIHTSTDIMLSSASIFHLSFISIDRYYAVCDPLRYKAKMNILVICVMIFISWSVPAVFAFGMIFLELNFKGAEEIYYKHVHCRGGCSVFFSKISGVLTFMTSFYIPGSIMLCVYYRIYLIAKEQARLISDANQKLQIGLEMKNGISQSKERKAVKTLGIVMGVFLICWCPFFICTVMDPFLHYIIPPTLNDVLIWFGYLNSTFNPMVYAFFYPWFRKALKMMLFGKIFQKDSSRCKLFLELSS
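Test system: RD-HGA16 CHO cells with stable hTAAR1 and Gα16 / Probe or stimulus: EC80 β-phenethylamine stimulus / Times: seeding 17-24 h prior, 75-min 37 °C, 30-min RT dye loading / Detection: Fluo-8 calcium-sensitive fluorescence / Read-out basis: % inhibition scaled between DMSO and EC80 PEA controls / Repeats: singlicate, one well per test compound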
MC4R antagonist = MC4R antagonists of cAMP signaling, primary screen, cell-based, TR-FRET, antagonist arm of biased-ligand search. 360,000 tested, 0.48% active. MC4R-expressing cells, MTII-stimulated cAMP, LANCE TR-FRET. inhibition, % at 6.5 µM;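 active means inhibition above its plate's cutoff, the mean of tested wells on that plate plus 3 SD, cut at about 29% in these data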;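 further: 0% = Melanotan II alone and 100% = Melanotan II plus saturating MCL0020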
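System: U2OS cells stably expressing human melanocortin 4 receptor (MC4R). Reagent: Melanotan II challenge after compound preincubation. Doses: 6.5 µM. Times: 30-min compound, 1-h challenge, 1-h detection, room temperature. Measured by: TR-FRET with Eu-cAMP and labeled anti-cAMP, 671 nm. Replicates: singlicate.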
TAAR1 ag = human TAAR1 agonists, primary screen, Fluo-8 calcium fluorescence, CHO RD-HGA16 cells. 360,000 tested, 0.99% active. vehicle wells 0%, saturating PEA agonist 100%. Trace amine-associated receptor 1 (Homo sapiens), Q96RJ0. activation, % at 3 µM;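 active means activation above the mean activation of all test compounds in the run plus 3 SD, cut at about 38% in these data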
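Repeats: no replicates (n 1) | Material: CHO-derived RD-HGA16 cells with stable Gα16 and human TAAR1 | Technique: Kinetic Fluo-8 calcium fluorescence | Schedule: 17-24 h seeding, 75 min 37 °C dye, 30 min RT | Evaluation: % activation from peak over basal fluorescence ratio, DMSO-to-PEA scaled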
MC4R ag barr = MC4R agonists recruiting beta-arrestin, primary screen, cell-based, luminescence, agonist arm of biased-ligand search; Melanocortin receptor 4 (Homo sapiens), P32245; U2OS MC4R beta-arrestin complementation; percent of melanotan II response, DMSO zero; activation, % at 8.9 µM; 360,000 tested, 0.98% active;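 active means activation above a per-plate cutoff, the mean activation of sample wells on that plate plus 3 SD, cut at about 8% in these data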
Beta2AR agonist = beta2AR agonists driving receptor internalization, primary screen, cell-based, FAP fluorogen, flow cytometry; Beta-2 adrenergic receptor (Homo sapiens), P07550; Am2.2-beta2AR cells; 340,000 tested, 0.43% active; response, % (concentration not given with the values);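 active means response above a set limit, near 3 SD of response in nonfluorescent compounds, cut at about 42% in these data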
Target sequence (P07550 whole entry, looked up): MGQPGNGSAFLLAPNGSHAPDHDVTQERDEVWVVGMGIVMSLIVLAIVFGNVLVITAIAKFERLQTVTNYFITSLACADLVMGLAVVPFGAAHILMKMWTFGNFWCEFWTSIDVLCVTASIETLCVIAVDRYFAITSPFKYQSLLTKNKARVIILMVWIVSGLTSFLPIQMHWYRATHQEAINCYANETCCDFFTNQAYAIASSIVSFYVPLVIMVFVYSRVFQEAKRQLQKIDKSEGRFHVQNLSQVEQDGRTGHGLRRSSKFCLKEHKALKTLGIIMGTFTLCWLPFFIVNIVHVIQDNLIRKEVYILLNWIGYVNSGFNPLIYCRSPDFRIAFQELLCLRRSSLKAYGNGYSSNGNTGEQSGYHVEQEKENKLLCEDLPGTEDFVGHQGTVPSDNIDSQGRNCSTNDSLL
MOR ag counter = OPRM1 agonists via beta-arrestin recruitment, confirmation, counter-screen for mouse HTR2A agonist project, cell-based, luminescence, single concentration | AID 624380, 2012 | 2,300 tested, 5.3% active | shares compounds with m5-HT2A agonist | activation, % at 9.3 µM | U2OS OPRM1 beta-arrestin PathHunter; DMSO 0%, DAMGO 9.3 µM 100%;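 active means mean activation above the mean of DMSO-only wells plus 3 SD, cut at about 0.5% in these data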
m5-HT2A ag conf = mouse HTR2A agonists, beta-arrestin recruitment, confirmation, cell-based, luminescence, CHO-K1 PathHunter, triplicate | AID 624381, 2012 | 2,300 tested, 19% active | DMSO 0%, 30 µM serotonin 100% | activation, % at 7.6 µM | shares compounds with m5-HT2A agonist;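 active means mean activation across triplicates above the hit threshold derived in the original primary screen, cut at about 15% in these data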
Active calls of the source: *; nt = no result given.

SMILES | m5-HT2A agonist | TAAR1 antagonist | MC4R antagonist | TAAR1 ag | MC4R ag barr | Beta2AR agonist | MOR ag counter | m5-HT2A ag conf
NC(=O)CCC(NC(=O)OCc1ccccc1)C(=O)OCC(=O)c1ccccc1 (centres undefined) | -4.8 | 0.6 | 6.7 | 1.7 | -0.8 | nt | nt | nt
C1=CC2CC1CC2CN1CCN(c2ccccc2)CC1 (centres undefined) | 14.7* | nt | 5.2 | nt | -2.5 | 9.3 | -0.4 | 57.1*
Cc1cccn2c(=O)nc(SCC(=O)NCc3ccc4c(c3)OCO4)nc12 | -3.9 | -31.8 | -2.8 | 0.6 | -1.8 | -2.4 | nt | nt
COC(=O)CN1C(c2ccc(Cl)cc2)=Nc2ccc(Cl)cc2C1c1ccccc1 (centres undefined) | 14.7* | 14.6 | 1.3 | -1.6 | 0.3 | 4.9 | -0.2 | -0.8
CC(C)(C)NC(=O)COc1ccc(CNCc2ccccn2)cc1 | 14.5* | 5.7 | 2.0 | 0.0 | 3.0 | -0.7 | -0.6 | -3.2
C=CCc1ccccc1OCCn1ccnc1 | 15.2* | 14.2 | 6.8 | 8.5 | 0.4 | 3.3 | -0.6 | -5.3
CCc1nc2c(OCC(=O)C(C)(C)C)cccn2c1N(C)C(=O)CC(C)C | 16.2* | 12.8 | 12.4 | 0.2 | -1.9 | nt | -0.6 | -2.9
CCOC(=O)c1cnc(SCC(=O)OC)nc1N | 26.2* | 0.2 | 11.2 | 11.0 | -3.6 | 5.1 | -0.6 | -2.9
Cc1cccc2nc(-c3cccc(NC(=O)c4ccc(Cl)cc4)c3)cn12 | 21.9* | -5.8 | -2.5 | -1.0 | 5.0 | 11.8 | -0.7 | -3.6
O=C(CN1CCN(c2cccc(Cl)n2)CC1)N1CC(O)CO1 (centres undefined) | 27.2* | -33.4 | 11.1 | 4.9 | -1.1 | 2.3 | -0.5 | -4.3
CN(Cc1ccccc1)N=Nc1nc[nH]c1C(N)=O | 17.2* | -7.0 | nt | 4.0 | nt | nt | -0.4 | -3.0
COc1cc2oc(=O)cc(CN3CCN(c4ccc(Cl)c(Cl)c4)CC3)c2cc1Cl | 25.1* | -7.2 | nt | 1.2 | nt | nt | -0.7 | 9.5
O=C(COc1ccccc1)Nc1nc2cc3c(cc2s1)OCO3 | -0.2 | -1.0 | 1.0 | -0.6 | 2.5 | 0.6 | nt | nt
COc1ccc(-c2cc(C(=O)NC3CCCC3)no2)cc1 | 24.9* | -0.2 | 3.1 | 12.6 | 4.0 | 1.0 | -0.5 | -3.8
c1ccc(CC(Nc2cccnc2)c2ccccc2)cc1 (centres undefined) | nt | -8.0 | nt | 1.3 | nt | nt | nt | nt
COc1ccc2c3n(nc2c1)CCN=C3c1ccc(Cl)cc1 | 16.5* | 7.5 | 0.6 | 0.5 | -2.9 | -11.7 | -0.5 | -4.7
O=S(=O)(NCCSc1ccccc1)c1cccs1 | 15.0* | -12.4 | 5.4 | 6.9 | -1.2 | -1.9 | -0.8 | -5.3
O=C(O)c1cc(NC(=O)c2ccc3c(c2)C(=O)N(Cc2cccnc2)C3=O)cc(C(=O)O)c1 | -0.4 | -25.5 | 0.5 | 0.4 | -2.3 | -3.9 | nt | nt
O=C(COc1ccccc1)Nc1ccc(S(=O)(=O)N2CCOCC2)cc1 | -3.3 | 11.3 | -0.3 | 7.3 | -2.7 | -10.7 | nt | nt
O=C(NCc1ccccc1)C(C1CC1)n1c(=O)c(-c2cc3ccccc3[nH]2)nc2ccccc21 (centres undefined) | 15.1* | -1.6 | nt | 1.3 | nt | nt | 0.5 | 2.1
Cc1[nH]c(=O)[nH]c(=O)c1S(=O)(=O)N1CCCC(C(=O)N2CCN(c3ccccc3Cl)CC2)C1 (centres undefined) | -2.1 | nt | -4.8 | nt | 0.0 | 3.9 | nt | nt
O=C(CCN1CCN(C/C=C/c2ccccc2)CC1)Nc1ccc(Cl)cc1 | -1.2 | -18.8 | 8.3 | 4.8 | -0.8 | -8.4 | nt | nt
COC(=O)N1CCCCC1c1cc(C(=O)Nc2cccc3c2CCCC3)no1 (centres undefined) | 16.6* | -33.3 | -2.3 | 3.1 | -1.2 | nt | -0.4 | -3.4
CCc1ccc(NC(=O)c2sccc2-n2cccc2)cc1 | 14.8* | 16.0 | 4.8 | 15.2 | -0.1 | -1.1 | -0.4 | -4.9
Fc1ccc2c(-c3cccc(C(F)(F)F)c3)c(-c3ccccc3)ncc2c1 | 3.1 | 44.9 | 11.7 | 8.5 | 1.8 | 0.2 | nt | nt
SMILES | m5-HT2A agonist | TAAR1 antagonist | MC4R antagonist | TAAR1 ag | MC4R ag barr | Beta2AR agonist | MOR ag counter | m5-HT2A ag conf
Cc1cc(C(=O)CSc2nnc(-c3ccc(F)cc3)o2)c(C)n1CC1COc2ccccc2O1 (centres undefined) | 16.2* | -7.6 | -3.1 | 12.0 | 6.6 | 2.5 | -0.5 | 0.1
CCCCCCN1C[C@@H](O)[C@H](n2cc(C3CC3)nn2)C[C@@H]1c1ccc(C)cc1 | 0.9 | -3.4 | 3.4 | -2.0 | 0.7 | nt | nt | nt
Cc1ccc(NC(=O)Nc2ccc3c(c2)nnn3C)cc1C | -3.1 | 1.0 | 6.2 | -0.4 | 0.4 | -2.1 | nt | nt
CCN(CC)S(=O)(=O)c1ccc(NC(=O)c2ccc(Sc3nncn3C)c([N+](=O)[O-])c2)cc1 | -4.5 | -9.5 | 5.2 | 5.9 | -1.0 | 3.4 | nt | nt
C=CC[C@@H](CC(=O)N[C@H](CO)Cc1ccccc1)C(=O)N[C@@H](COC(=O)[C@@H](CC=C)CC(=O)OC(C)(C)C)Cc1c[nH]c2ccccc12 | 1.4 | 33.3 | 12.4 | 9.3 | 4.5 | 2.5 | nt | nt
COc1ccc2[nH]cc(CCNC(=O)C3CC(=O)N(c4ccc(Cl)cc4)C3)c2c1 (centres undefined) | 15.7* | -10.9 | 2.1 | -1.3 | -1.0 | 8.9 | -0.6 | 3.0
COc1ccc2cc(/C=N/NC(=O)CN(c3ccccc3OC)S(=O)(=O)c3ccccc3)c(Cl)nc2c1 | nt | 14.6 | nt | 10.4 | nt | nt | nt | nt
C[C@@H]1CN([C@H](C)CO)C(=O)CCCn2nncc2CO[C@H]1CN(C)Cc1ccccc1 | 2.5 | -1.3 | 1.8 | 0.5 | -0.8 | nt | nt | nt
O=C(NCCO)/C(=C\c1cccs1)NC(=O)c1cccs1 | 23.7* | 0.7 | -2.2 | -0.8 | 0.6 | -2.8 | -0.3 | -2.3
Cn1nccc1C(=O)N1CCCC(N2CCN(Cc3ccc4c(c3)OCO4)CC2)C1 (centres undefined) | -8.3 | -25.6 | 22.7 | -0.4 | -0.5 | 2.4 | nt | nt
CC(NC(=O)C1CCN(Cc2ccccc2)CC1)c1cccc2ccccc12 (centres undefined) | -6.4 | -16.1 | 5.7 | 5.5 | -0.8 | nt | nt | nt
O=C1N2CCCc3cccc(c32)C12Nc1ccccc1S2 (centres undefined) | 20.9* | -8.8 | 5.4 | 2.7 | -1.3 | 9.1 | -0.5 | -5.9
Cc1cc(NC(=O)c2sccc2C)n(-c2nc3ccccc3[nH]2)n1 | 1.8 | 25.2 | -14.7 | 8.7 | -1.2 | -1.5 | nt | nt
